For data set [1] the following is noted: 28-day and 22-week rat and 28-day dog studies; cited from earlier work.
The target in another data set is CYP2C19 (Homo sapiens, UniProt P33261). The following applies: 10 μM, spectrofluorimetric substrates; ref Arthur, unpublished results; cited from earlier work.
Data set [2] can be described thus: Pharmacokinetics of S2227 and M179 hydrochloride in mice. The class given is in vivo, male CD-1 mice. The note with it: for AUC(0-t): male, CD-1, mouse, plasma, po. An outline of the steps:
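Two groups of 28 male Crl:CD-1(ICR) mice were gavaged with a 1% methylcellulose suspension of either parent (30 mg/kg) or the equimolar secondary amine hydrochloride (20 mg/kg). Blood was taken by cardiac puncture from 4 mice/group/time point at about 15 and 30 min and 1, 2, 4, 8 and 24 h. Plasma levels of parent and metabolites gave Cmax and AUClast.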

Data set [3] concerns bone marrow polychromatic erythrocytes. The experiment in a line: In vivo micronucleus assay, bone marrow PCEs. More on the design: species or system CD-1 mice. The note with it: for Mortality: dose range finding. An outline of the steps: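 Crl:CD-1(ICR) mice were gavaged for three consecutive days in 1% methylcellulose at 10 mL/kg. Dose-range phases used 3/sex/group: parent at 500–2000 mg/kg, amine salt at 125–2000 mg/kg/day. Definitive phases used 6/sex (parent) or 5/sex (amine), with MMS 40 mg/kg/day as positive control. Micronuclei were scored in 2000 bone marrow PCEs per animal, and the PCE/total erythrocyte ratio was used for cytotoxicity.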

Data set [4] in a line: Pharmacokinetics after single iv or oral S2227 in dogs. The class given is in vivo, beagle dogs. The note with it: for AUC0-last ratio M179/S2227 / AUC0-last/dose: Dog (M); for AUC(0-t) / Cmax / Tmax / half-life: male, beagle, dog; for AUC(0-t) / Cmax / Tmax / half-life / AUC0-last/dose: plasma.
The subject of data set [5] is S. typhimurium strains TA98, TA100, TA1535, TA1537 and E. coli strain WP2 uvrA. As to the kind of experiment: Bacterial reverse mutation test. The class given is cell-based. The following applies: 50-5000 μg/plate, initial and confirmatory plate incorporation, ±S9. An outline of the steps: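 OECD 471 design, run with and without Aroclor 1254-induced male Sprague-Dawley rat liver S9 (9000 × g fraction). The parent compound was tested by plate incorporation and pre-incubation at 63–1000 µg/plate. The secondary amine hydrolysis product (hydrochloride) was tested by plate incorporation only, in an initial toxicity-mutation phase and a confirmatory phase, at nominal 50–5000 µg/plate. Positive and vehicle controls ran concurrently.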

The nature of data set [6]: In vitro metabolism in liver microsomes. The following applies: Rat (20 min), positive ionization. The class given is in vitro ADME, Sprague-Dawley rat.
In the next data set the test system is liver cells. The experiment in a line: In vivo alkaline comet assay, liver. More on the design: species or system CD-1 mice. The following applies: males: 125, 250, 500 mg/kg bw; females: 250, 500, 1000 mg/kg bw (oral). An outline of the steps: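 Run on the same Crl:CD-1(ICR) mice as the micronucleus study, 5/sex/group. Animals received the salt of the secondary amine hydrolysis product by oral gavage for three consecutive days, with 1% methylcellulose as vehicle control. Liver cells were analysed by alkaline single-cell gel electrophoresis, scoring % tail DNA and counting "clouds" (hedgehogs) against vehicle controls.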

For data set [7], the system named is human peripheral blood lymphocytes (HPBL). As to the kind of experiment: In vitro chromosome aberration test.
A short description of data set [8]: In vitro metabolism in liver microsomes. The class given is in vitro ADME. The following applies: Human (60 min), positive ionization.
Data set [9] in a line: Pharmacokinetics after single iv or oral S2227 in rats. In kind it is in vivo, Sprague-Dawley rats. The note with it: for AUC(0-t) / Cmax / Tmax / half-life: Sprague-Dawley, rat; for AUC(0-t) / Cmax / Tmax / half-life / AUC0-last/dose: plasma. In outline: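 IV dosing: 4 male and 4 female Sprague-Dawley rats given a 1 mg/kg bolus in PEG 400, with blood sampled at about 0, 2, 5, 10 and 30 min and 1, 2, 4 and 8 h. Oral dosing: 4/sex/group gavaged at 10, 30 or 100 mg/kg in 1% methylcellulose, with blood sampled at about 0, 15 and 30 min and 1, 2, 4, 8 and 24 h. Plasma was assayed for parent and metabolites.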

Data set [10] is described as follows: In vitro metabolism in liver microsomes. In kind it is in vitro ADME, Gottingen pig. The note with it: Pig (10 min), positive ionization.
The nature of data set [11]: In vitro metabolism in liver microsomes. The following applies: Dog (60 min), positive ionization. The class given is in vitro ADME.
The conditions of data set [12]: ref Chi, unpublished results, cited from earlier work.

Where “and” joins values, the source holds several entries; their conditions need not be identical. Identical values can stand only once. Entries after “also recorded” stand apart in the source; their conditions may differ. Counter-ions that a name gives are not always drawn. Like-named read-outs stand apart in the source and are kept apart here.

CYP2C19, sequence (P33261 whole entry): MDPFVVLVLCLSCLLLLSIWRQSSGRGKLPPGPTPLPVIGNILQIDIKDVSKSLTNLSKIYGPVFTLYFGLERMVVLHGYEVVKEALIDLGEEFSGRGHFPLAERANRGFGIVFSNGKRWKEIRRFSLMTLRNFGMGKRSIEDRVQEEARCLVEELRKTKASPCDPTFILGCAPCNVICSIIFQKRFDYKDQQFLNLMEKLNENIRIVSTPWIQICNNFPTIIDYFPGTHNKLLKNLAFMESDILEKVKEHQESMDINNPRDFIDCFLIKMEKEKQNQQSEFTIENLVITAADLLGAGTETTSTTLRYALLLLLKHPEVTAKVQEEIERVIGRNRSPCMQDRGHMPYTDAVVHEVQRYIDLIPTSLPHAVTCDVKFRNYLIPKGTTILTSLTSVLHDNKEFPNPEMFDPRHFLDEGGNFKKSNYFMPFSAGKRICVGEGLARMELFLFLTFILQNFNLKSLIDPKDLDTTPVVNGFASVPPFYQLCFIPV

Regarding `CCNC(=O)C1CC(C)CCC1C(C)C` (centres unmarked) [FEMA 3455, N-ethyl-p-menthane-3-carboxamide], the NOEL in data set [1] is recorded as 8 mg/kg/day. Moreover, the “% inhibition of CYP2C19” value on CYP2C19 was 74%.
As for `c1csc(CNc2cc[nH]n2)c1` [M179 hydrochloride salt, N-(2-thienylmethyl)-1H-pyrazol-3-amine], in data set [2] (oral, mice), the “fold higher exposure of M179 in plasma than after an equimolar dose of S2227” value came out at 158 fold. The Mortality is 3/3 in data set [3] (females, 2000 mg/kg); 2/3 in data set [3] (males, 1000 mg/kg/day); 3/3 in data set [3] (males, 2000 mg/kg).
As to `c1csc(CNc2cc[nH]n2)c1` [M179, N-(2-thienylmethyl)-1H-pyrazol-3-amine], the “AUC0-last ratio M179/S2227” value is recorded as 0.007 in data set [4] (S2227 iv 1.0 mg/kg); 0.187 in data set [4] (S2227 oral gavage 10 mg/kg); 0.139 in data set [4] (S2227 oral gavage 30 mg/kg); 0.243 in [4] (S2227 oral gavage 100 mg/kg); 0.042 in [9] (S2227 iv 1.0 mg/kg, Rat (F)); 0.040 in [9] (S2227 iv 1.0 mg/kg, Rat (M)). Moreover, the “AUC0-last ratio M179/S2227” value is on record as 48.9 in [9] (S2227 oral gavage 10 mg/kg, Rat (F)); 155 in data set [9] (S2227 oral gavage 10 mg/kg, Rat (M)); 86.2 in [9] (S2227 oral gavage 30 mg/kg, Rat (F)); 98.6 in data set [9] (S2227 oral gavage 30 mg/kg, Rat (M)); 38.1 in [9] (S2227 oral gavage 100 mg/kg, Rat (F)); 69.9 in data set [9] (S2227 oral gavage 100 mg/kg, Rat (M)). Also, the AUC(0-t) was determined as 6.63 ± 0.9 ng·h/mL in data set [4] (iv, 1 mg/kg); 22.2 ± 8.78 ng·h/mL in data set [4] (po, 10 mg/kg); 31 ± 15.4 ng·h/mL in data set [4] (po, 30 mg/kg); 171 ± 144 ng·h/mL in data set [4] (po, 100 mg/kg); 4370 ng·h/mL in [2] (20 mg/kg); 27.6 ng·h/mL in data set [2] (30 mg/kg). Besides, the AUC(0-t) in [9] (female, iv, 1 mg/kg) is 12.6 ± 5.02 ng·h/mL; in data set [9] (female, po, 10 mg/kg) it was 384 ± 267 ng·h/mL; in [9] (female, po, 30 mg/kg), 2510 ± 1700 ng·h/mL; in data set [9] (female, po, 100 mg/kg), 5980 ± 745 ng·h/mL; in data set [9] (male, iv, 1 mg/kg), 8.78 ± 1.97 ng·h/mL; in [9] (male, po, 10 mg/kg), 254 ± 102 ng·h/mL. The AUC(0-t) in data set [9] (male, po, 30 mg/kg) was 614 ± 201 ng·h/mL; in data set [9] (male, po, 100 mg/kg), 3500 ± 813 ng·h/mL. Moreover, the Cmax was 5.2 ± 0.9 ng/mL in data set [4] (iv, 1 mg/kg); 10.2 ± 4.84 ng/mL in data set [4] (po, 10 mg/kg); 6.81 ± 2.15 ng/mL in data set [4] (po, 30 mg/kg); 129 nM and 23.1 ng/mL in data set [4] (po, 100 mg/kg); 14 ± 4.84 ng/mL in data set [9] (female, iv, 1 mg/kg); 407 ± 289 ng/mL in data set [9] (female, po, 10 mg/kg). Further, the Cmax in data set [9] (female, po, 30 mg/kg) was 1540 ± 1050 ng/mL; in data set [9] (female, po, 100 mg/kg), 1770 ± 457 ng/mL; in data set [9] (male, iv, 1 mg/kg), 15.1 ± 3.23 ng/mL; in data set [9] (male, po, 10 mg/kg) it was 189 ± 94.5 ng/mL; in data set [9] (male, po, 30 mg/kg), 290 ± 115 ng/mL; in data set [9] (male, po, 100 mg/kg), 5.64 µM and 1010 ng/mL. In addition, the time of peak concentration (Tmax) in data set [4] (iv, 1 mg/kg) was determined as 0.5 h; in data set [4] (po, 10 mg/kg), 4.67 h; in data set [4] (po, 30 mg/kg) it was 1 h; in data set [4] (po, 100 mg/kg) it was 10 h; in data set [9] (female, iv, 1 mg/kg), 0.13 h; in data set [9] (female, po, 10 mg/kg), 0.44 h. In addition, the Tmax in data set [9] (female, po, 30 mg/kg) was 0.75 h; in data set [9] (female, po, 100 mg/kg), 0.83 h; in data set [9] (male, iv, 1 mg/kg), 0.11 h; in data set [9] (male, po, 10 mg/kg), 0.5 h; in [9] (male, po, 30 mg/kg) it was 0.75 h; in data set [9] (male, po, 100 mg/kg) it was 1.13 h. The half-life in data set [4] (iv, 1 mg/kg) is 1.1 h; in data set [4] (po, 10 mg/kg), 4.77 h; in [4] (po, 30 mg/kg), 2.27 h; in [4] (po, 100 mg/kg), 4.69 h; in data set [9] (female, iv, 1 mg/kg), 0.82 h; in data set [9] (female, po, 10 mg/kg), 1.02 h. Moreover, the half-life in [9] (female, po, 30 mg/kg) was 1.06 h; in data set [9] (female, po, 100 mg/kg) it was 1.84 h; in [9] (male, iv, 1 mg/kg) it was 0.28 h; in [9] (male, po, 10 mg/kg), 1.12 h; in data set [9] (male, po, 30 mg/kg), 1.29 h; in data set [9] (male, po, 100 mg/kg) it was 1.83 h. Further, the AUC0-last/dose amounted to 6.63 ng·h/mL/mg/kg in data set [4] (dosed S2227 iv 1.0 mg/kg); 2.22 ng·h/mL/mg/kg in data set [4] (dosed S2227 oral gavage 10 mg/kg); 1.03 ng·h/mL/mg/kg in data set [4] (dosed S2227 oral gavage 30 mg/kg); 1.71 ng·h/mL/mg/kg in [4] (dosed S2227 oral gavage 100 mg/kg); 12.6 ng·h/mL/mg/kg in data set [9] (dosed S2227 iv 1.0 mg/kg, Rat (F)); 8.78 ng·h/mL/mg/kg in data set [9] (dosed S2227 iv 1.0 mg/kg, Rat (M)). Moreover, the AUC0-last/dose in [9] (dosed S2227 oral gavage 10 mg/kg, Rat (F)) amounted to 38.4 ng·h/mL/mg/kg; in [9] (dosed S2227 oral gavage 10 mg/kg, Rat (M)), 25.4 ng·h/mL/mg/kg; in data set [9] (dosed S2227 oral gavage 30 mg/kg, Rat (F)), 83.7 ng·h/mL/mg/kg; in data set [9] (dosed S2227 oral gavage 30 mg/kg, Rat (M)), 20.5 ng·h/mL/mg/kg; in data set [9] (dosed S2227 oral gavage 100 mg/kg, Rat (F)) it was 59.8 ng·h/mL/mg/kg; in data set [9] (dosed S2227 oral gavage 100 mg/kg, Rat (M)), 35.0 ng·h/mL/mg/kg. Also, the “Reverse mutation (in vitro)” value in data set [5] is given as “not mutagenic; also recorded: Negative”. The “relative EIC peak area (%) compared to S2227 peak area at T = 0 min” value in [6] was 6.47%; in data set [8], 0.91%; in data set [10], 37.29%; in data set [11], 10.26%. In addition, in the data set on liver cells, the “DNA damage (in vivo), liver Comet assay” value is on record as “negative (non-DNA damaging); also recorded: Negative”. Moreover, the “Chromosome aberration (in vitro)” value in data set [7] (280-2160 μg/mL 4 h -S9, 100-1840 μg/mL 4 h +S9, 25-280 μg/mL 20 h -S9) is “Positive (4 h,⿿S9)”. Further, the “induction of structural aberrations” value in [7] (S9-activated test system) was “negative”; in data set [7] (non-activated test system), “positive”. In addition, in data set [7] (non-activated and S9-activated test systems), the “induction of numerical aberrations” value was “negative”. For the same molecule, in data set [3] (males: 125, 250, 500 mg/kg bw, females: 250, 500, 1000 mg/kg bw (oral)), the “Micronucleus formation (in vivo)” value is “did not induce micronuclei; also recorded: Negative”.
Turning to `CCN(Cc1cccs1)C(=O)COc1ccc(C)cc1` [S5031, 2-(4-methylphenoxy)-N-ethyl-N-(2-thienylmethyl) acetamide], in [12] (jugular vein (JV)), the “AUC0-8h ratio (acid/amine)” value is on record as 23.0 and the “AUC0-8h ratio (amide/acid)” value is 0.013. In data set [12] (portal vein (PV)), the “AUC0-8h ratio (acid/amine)” value is listed as 13.3 and the “AUC0-8h ratio (amide/acid)” value is on record as 0.52.
